Fewer inactive variants are shown than the library holds.
B1: tRNA (parent)
chain: GUUCCGUUGGCGUAAUGGUAACGCGUCUCCCUCCUAAGGAGAAGACUGCGGGUUCGAGUCCCGUACGGAACG

Variants of: B1
Assay: yeast fitness relative to wild type (ratio to wild type); higher = fitter; tRNA-Arg(CCU), competitive growth, 37 C, YPD
Outline: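 The tRNA-Arg(CCU) gene variants were made by chemical synthesis with a 3% per-site mutation rate at 69 sites and inserted at the native genomic locus of Saccharomyces cerevisiae. After pooling, the strains were competed in YPD at 37°C for 24 hours in six parallel replicates. Gene amplicons from the start population and each end population were read by 100-nucleotide paired-end sequencing, and Darwinian fitness relative to wild type was taken from genotype frequency changes. Genotypes needed ≥ 100 starting reads, and estimates < 0.5 were set to 0.5.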

Variant | yeast fitness
C5A G48C A57U | ≤ 0.5
C5A G48C A57G | 0.557
C5A U8C A21G | 0.53
C5A C46G C49A G67C | ≤ 0.5
C5A G17C A43U | 0.543
C5A G6C C11G U19A C49A | 0.571
C5A G50C | 0.626
C5A G9C A36U U54A C55U | ≤ 0.5
C5A U32C A36C G51A | 0.59
C5A U7A G25C C46U | ≤ 0.5
C5A C34U | 0.786
C5A U19G C31G U53A | 0.775
C5A U16C A21C C33U A40G A43U U54G C62G | ≤ 0.5
C5A C46G | 0.719
C5A C46U | 0.997
C5A U19C | 1.08
C5A U13C C27A U28G G67U | ≤ 0.5
C5A G12C G18C C30A C31G U54G A65G | ≤ 0.5
C5A C55G | 0.618
C5A G17A A36G A70G | ≤ 0.5
C5A G10A U35C C49A | ≤ 0.5
C5A G6C G63A | ≤ 0.5
C5A G12A G48A C61U | ≤ 0.5
C5A U26C G41C A43U A57G | ≤ 0.5

Variant | yeast fitness
C5A G12C C34U | ≤ 0.5
C5A G17A C55U | ≤ 0.5
C5A U8G A37U G51A G52C U59C | 0.639
C5A G38A | 0.664
C5A G38C | 0.732
C5A U16A C22G C30A | ≤ 0.5
C5A G6C C30G A42G | 0.606
C5A G50C U64C | 0.73
C5A U8C C30G C31G A65C | ≤ 0.5
C5A G9A G41A U53C U64A | ≤ 0.5
C5A C61G A70G | 0.585
C5A G17C C27G | 0.57
C5A G10C C22U A43G G58C C66G | ≤ 0.5
C5A U28G C66U | ≤ 0.5
C5A G38A U47C | 0.599
C5A G18C G50A | ≤ 0.5
C5A G39A G44A | 0.62
C5A U7A A36C G38C C55U C62A | ≤ 0.5
C5A U28A C31U G51C | ≤ 0.5
C5A U28C | 0.784
C5A U13G U32A A42U G52A U54A A69C | ≤ 0.5
C5A U8C U13C G18A C31G C46U | ≤ 0.5
C5A G23A C24U A36C | ≤ 0.5
C5A C34U G41C A69G | ≤ 0.5

Variant | yeast fitness
C5A G17C G25A U59C | ≤ 0.5
C5A G17C C22U C60G C61U | 0.947
C5A C46U U59C | 0.728
C5A G17C G39C | ≤ 0.5
C5A C61G | 0.609
C5A G17C A43U U59A | 0.609
C5A U7C U19A G38C A42G | ≤ 0.5
C5A U13A C27G A37G | ≤ 0.5
C5A G10U C30U A43C A69C | ≤ 0.5
C5A U16G A21C C24U C30A | 0.618
C5A G63U | 0.722
C5A G63A | 0.683
C5A G39A | 0.83
C5A U8C C27U A40G C49U C55G | ≤ 0.5
C5A U7G A14C U16G A43G U53C C62G | ≤ 0.5
C5A C60U A65C | ≤ 0.5
C5A C60G C66G A69G | ≤ 0.5
C5A U7C U32A G52C C55U C66U | ≤ 0.5
C5A G23C C61G C62U C66U | ≤ 0.5
C5A U16C C22U G63A | 0.553
C5A U16A A43G U59A C61A | ≤ 0.5
C5A C34U C55A | ≤ 0.5
C5A G39A C60U C62A | 0.557
C5A U13A C30U A45C | ≤ 0.5

Variant | yeast fitness
C5A G18A G52C | ≤ 0.5
C5A C46U C49U | 0.809
C5A G6C A15G A40G | ≤ 0.5
C5A U16A A45G G50A C61U | ≤ 0.5
C5A U16G C27U C29U A36U G41A C49U C66U | ≤ 0.5
C5A U13G A14G U32A A42U G52A U54A C60G | ≤ 0.5
C5A G9C A40G | ≤ 0.5
C5A U8A C46G | ≤ 0.5
C5A C60A | 0.651
C5A G9C A36U G50A U59G | 0.542
C5A C55A A69C | ≤ 0.5
C5A U7C A65C | ≤ 0.5
C5A G41A G56C A65C | ≤ 0.5
C5A G51C G63C A65C | ≤ 0.5
C5A U7C A36G | ≤ 0.5
C5A U28G C30G A40C A42U | ≤ 0.5
C5A U26A A43U A65U | ≤ 0.5
C5A G12A U35C G44A G48C C55G A69U | ≤ 0.5
C5A G10A A21C C24A A65C | ≤ 0.5
C5A G38U C55A | ≤ 0.5
C5A G39C C46A C60G | ≤ 0.5
C5A U13A A45C | 0.576
C5A U16C C22U | 0.612
C5A G58U | 0.946

Variant | yeast fitness
C5A G17A A40G C46A | ≤ 0.5
C5A G17A A40U | ≤ 0.5
C5A G41A A57C C62A | 0.54
C5A U16A G39A A45G G50A | ≤ 0.5
C5A U16C C30A A45U G50C G63A | ≤ 0.5
C5A U7A G39A C60U C62A | ≤ 0.5
C5A U13A A20G A42C U59C | ≤ 0.5
C5A U26A C66A | ≤ 0.5
C5A G48C | 0.953
C5A G17A C46A C55G | ≤ 0.5
C5A U13C C29U C55U G56A | ≤ 0.5
C5A C34U C49A G52A | ≤ 0.5
C5A G39C C60G C62A | ≤ 0.5
C5A G51A C61A | ≤ 0.5
C5A G23C G50C | ≤ 0.5
C5A U13C C29U G56C | ≤ 0.5
C5A U13G C24G C31A C62U C66U | ≤ 0.5
C5A C46G C49U | 0.727
C5A U19A G38C | ≤ 0.5
C5A U19C G50A C55A C66A | ≤ 0.5
C5A G41A A42C G50C A70G | 0.502
C5A G23C U32G A69U | ≤ 0.5
C5A G17C G18C G58A U59G | 0.535
C5A C55U A65G | 0.583

Variant | yeast fitness
C5A U26A A42C | ≤ 0.5
C5A U26C | 0.954
C5A G10C U26C G52C | ≤ 0.5
C5A G12C G18C C30A C31G U54G | 0.605
C5A G12A A37G A43C C55G G68A | ≤ 0.5
C5A G9C G38C G63C C66U | ≤ 0.5
C5A G25A C29A C30U | 0.758
C5A G17A G44C | 0.532
C5A C34U U35A C49A U54A | 0.661
C5A G6A U16A A45G G50A | ≤ 0.5
C5A U26A G51C C61G | ≤ 0.5
C5A G23C G41C G50C | ≤ 0.5
C5A G18A G52A C55G | 0.526
C5A U13A U32C U35A U59C A70U | 0.547
C5A U8C G10A A21G A45C G56C | ≤ 0.5
C5A U19C C22G C24A G39C A45C | 0.596
C5A G39A C49U | 0.541
C5A U8C | 0.929
C5A G58C A70C | 0.644
C5A G67U | 0.865
C5A U16A C22G A37U | 0.717
C5A G6C A15G A40G G67A | ≤ 0.5
C5A U19C C27U C29G C34A A42C U54A | ≤ 0.5
C5A U26C C27U | 0.687

Variant | yeast fitness
C5A U13A U35A U59C A70U | 0.58
C5A U13G C24G C31A C62G U64A | ≤ 0.5
C5A U26A C27G C30G A36U G38C C46U C49G A65U | ≤ 0.5
C5A G41C | 0.779
C5A G18C U19A C27A C33A C61G A70G | ≤ 0.5
C5A G52C | 0.567
C5A G52A | 0.641
C5A G17U A69C A70G | ≤ 0.5
C5A G41A A57G | 0.545
C5A U26G C60G C61U | ≤ 0.5
C5A G51A | 0.71
C5A U13C G18A C31G C46U | ≤ 0.5
C5A U7A A21G C61G C66G | ≤ 0.5
C5A G17A C34A | ≤ 0.5
C5A C49U | 0.848
C5A C49G | 0.704
C5A G48C G51C U53A | ≤ 0.5
C5A C49A G68C | 0.536
C5A U7A A21G G67C | 0.541
C5A U19C C34G C55A U64G A69C | 0.598
C5A G18A | 0.818
C5A G17C A57C | 0.551
C5A G23A G39C G41C A70C | ≤ 0.5

Source: the RNAGym collection of RNA variant scans (doi:10.1126/science.aae0568)
